From PubChem BioAssay
The source made the active and inactive calls.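 How the source made its calls, unless noted: active means visually confirmed hit in the image check and inhibition above 20%; inconclusive means visually confirmed hit but inhibition not above 20%; inactive means no visual hit in the image check.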

Columns and labels:
[1] = inhibitors of TNFa-induced NFkB p65 translocation, primary screen, imaging, HUVEC, MLSMR starter and 10KST1 sets (AID 438;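 active means inhibition above 20% together with a positive visual image hit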;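 further: compound added about 3h40 before a 20 min TNFalpha stimulation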;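 on inhibition: signal is the nuclear over cytoplasmic p65 intensity ratio per well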); conditions: HUVEC TNFa-induced p65 nuclear translocation; cell count: measured here: nuclei count (cytotoxicity indicator), at 2.08 µM; inhibition: at 2 µM, stronger effect = higher value, 0% TNFa-plus-vehicle, 100% no-TNFa wells
[2] = inhibitors of mutant huntingtin aggregation, primary screen, imaging, exon1htt(103Q)mCFP cells, high-content imaging (AID 483;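 active means visual image review flags a hit and inhibition of aggregation exceeds 20%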;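 further: compound exposure lasted 3 days before fixation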;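 on nuclei count: percent of the per-plate median nuclei count of sample wells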); conditions: exon1htt(103Q)mCFP cell line, aggregate imaging, at 2 µM; inhibition of aggregation: stronger effect = higher value; nuclei count: measured here: cell count, toxicity
[3] = inhibitors of E-selectin induction by TNFa, primary screen, imaging, HUVEC, immunofluorescence, MLSMR starter and 10KST1 sets (AID 487); conditions: HUVEC TNFalpha-induced E-selectin immunofluorescence imaging, at 2 µM; inhibition: stronger effect = higher value; nuclei count: measured here: cell number, toxicity;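 on inhibition: signal is fraction of cell area covered by stained E-selectin grains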;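 on nuclei count: 100% = median nuclei count of all wells on the same plate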
[4] = biological target: Voltage-gated potassium channel subunit beta-2 (Rattus norvegicus) (UniProt P62483); assay: KvBeta enzyme negative modulators, primary screen, biochemical, NADPH fluorescence (AID 622;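 active means fluorescence slope higher than the sample average by over 3 SD, cut at about -0.22 in these data, passing the limit was not always enough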;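 further: slope of raw intensity against log time taken from 70 to 1610 s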); conditions: recombinant KvBeta, 4-cyanobenzaldehyde reduction, at 10 µM, stronger effect = higher value
[5] = biological target: Voltage-gated potassium channel subunit beta-2 (Rattus norvegicus) (UniProt P62483); assay: KvBeta positive modulators, primary screen, biochemical, NADPH fluorescence (AID 623;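 active means NADPH fluorescence slope more negative than the mean of all samples by about 3 SD, 99.7% confidence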;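 further: fluorescence intensity change per second fitted from 20 to 320 s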); conditions: Recombinant KvBeta, NADPH fluorescence decrease slope, 10 min; at 10 µM; stronger effect = lower value
[6] = biological target: Muscarinic acetylcholine receptor M4 (Homo sapiens) (UniProt P08173); assay: compounds altering M4/GIRK thallium flux, either direction, primary screen, M4 allosteric agonist project, cell-based, HEK293 M4/GIRK, BTC-AM (AID 625;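 active means fluorescence slope after compound addition differing from the mean of all tested samples at 99.7% confidence, mostly higher but some lower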;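 further: thallium influx through GIRK channels coupled to M4 in HEK293 cells with BTC-AM dye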); conditions: at 10 µM, actives lie on both sides
Outline: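 Material: HEK293 cells with M4 receptor and GIRK channels; Times: cells overnight at 37 °C, BTC-AM loading 1 h, reads 2 min total; Technique: kinetic BTC-AM fluorescence sampled at 1 Hz, 10 s pre-addition baseline; Read-out basis: slope over 15–24 s of trace normalized to starting intensity; Controls: carbachol positive, DMSO negative.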

[7] = inhibitors of Sendai virus-induced IRF3 signaling, primary screen, TLR/RLR signaling modifier project, cell-based, Sendai virus stimulus, luciferase, 10K MLSCN set (AID 602276;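 active means inhibition at or above 50% at 10 µM; inactive means inhibition below 50%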;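 further: firefly luciferase from ISG56 promoter only with Renilla not read in this screen; 0% = Sendai virus plus DMSO and 100% = medium plus DMSO without virus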); conditions: HEK293 RL24 IRF3 luciferase reporter, at 10 µM, stronger effect = higher value
[8] = inhibitors of poly I:C-induced TLR3 signaling, primary screen, cell-based, poly I:C stimulus, luciferase, 10K MLSCN set (AID 602277;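 active means inhibition of the reporter signal at or above 50%; inactive means inhibition below 50%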); conditions: HEK293-TLR3 RL24 IRF3 luciferase reporter, at 10 µM, stronger effect = higher value

Voltage-gated potassium channel subunit beta-2 (Rattus norvegicus), sequence (P62483 whole entry, looked up): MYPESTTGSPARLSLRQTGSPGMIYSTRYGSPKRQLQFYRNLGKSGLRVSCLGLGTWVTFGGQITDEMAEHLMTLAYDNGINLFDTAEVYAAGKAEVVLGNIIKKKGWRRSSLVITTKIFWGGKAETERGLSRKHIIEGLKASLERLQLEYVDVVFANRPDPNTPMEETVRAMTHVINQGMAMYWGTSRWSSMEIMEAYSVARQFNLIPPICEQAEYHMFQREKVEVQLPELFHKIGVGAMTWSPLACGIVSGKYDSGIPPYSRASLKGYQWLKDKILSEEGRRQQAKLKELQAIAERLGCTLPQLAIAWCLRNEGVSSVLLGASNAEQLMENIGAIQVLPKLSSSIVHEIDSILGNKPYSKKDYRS
Muscarinic acetylcholine receptor M4 (Homo sapiens), sequence (P08173 whole entry, looked up): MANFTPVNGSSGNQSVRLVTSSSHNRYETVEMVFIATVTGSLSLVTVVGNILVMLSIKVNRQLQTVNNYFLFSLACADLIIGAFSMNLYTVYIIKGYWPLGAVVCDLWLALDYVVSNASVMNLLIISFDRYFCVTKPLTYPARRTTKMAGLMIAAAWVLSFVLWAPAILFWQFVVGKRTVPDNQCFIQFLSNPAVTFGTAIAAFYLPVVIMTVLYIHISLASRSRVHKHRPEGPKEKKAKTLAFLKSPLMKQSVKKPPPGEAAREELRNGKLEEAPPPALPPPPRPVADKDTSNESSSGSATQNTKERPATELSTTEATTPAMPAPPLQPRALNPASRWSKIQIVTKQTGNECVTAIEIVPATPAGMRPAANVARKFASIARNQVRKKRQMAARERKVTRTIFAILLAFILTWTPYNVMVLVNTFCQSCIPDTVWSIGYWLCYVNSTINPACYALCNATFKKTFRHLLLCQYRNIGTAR

Row | SMILES | cell count [1] | inhibition [1] | inhibition of aggregation [2] | nuclei count [2] | inhibition [3] | nuclei count [3] | fluorescence slope [4] | NADPH fluorescence slope [5] | fluorescence slope [6] | inhibition [7] | inhibition [8]
1 | CN(C)S(=O)(=O)c1ccc(C(=O)Nc2ccccc2C(=O)O)cc1 | 487 | -8.9% (inactive) | 13.1% (inactive) | 83% | -1.2% (inactive) | 78% | -0.52 (inactive) | -3.3e-05 (inactive) | 0.00545 (inactive) | 2.15% (inactive) | 46.7% (inactive)
2 | Cc1ccc(-c2cc(C(=O)N3CCCC3)no2)cc1 | 471 | 7.3% (inactive) | -20.5% (inactive) | 19.5% | -1.1% (inactive) | 106% | -0.585 (inactive) | 1.3e-05 (inactive) | 0.00612 (inactive) | -46.7% (inactive) | -130% (inactive)
3 | O=C(COn1nnc2ccc(C(F)(F)F)cc21)Nc1nnc(-c2ccccc2)o1 | 704 | -3.6% (inactive) | -0.6% (inactive) | 110% | 108% (active) | 80.2% | -0.503 (inactive) | -0.000163 (inactive) | 0.005 (inactive) | 2.7% (inactive) | 10.1% (inactive)
4 | CS(=O)(=O)c1ncc(Cl)c(C(=O)Nc2ccc(N3CCOCC3)cc2)n1 | 351 | -2.1% (inactive) | -35.6% (inactive) | 112% | 24.9% (inactive) | 111% | -0.46 (inactive) | 2.2e-05 (inactive) | 0.00607 (inactive) | 21.4% (inactive) | 62.8% (active)
5 | O=C(O)CCn1c(SCc2ccccc2)nc2ccccc21 | 423 | -4.4% (inactive) | 25% (inactive) | 73.9% | -33.6% (inactive) | 93.6% | -0.505 (inactive) | -2.4e-05 (inactive) | 0.00554 (inactive) | -9.99% (inactive) | -40.3% (inactive)
6 | Cc1[nH]c(=O)[nH]c(=O)c1S(=O)(=O)N1CCN(c2cccc(Cl)c2)CC1 | 799 | 4.2% (inactive) | -23.7% (inactive) | 104% | -160% (inactive) | 126% | -0.567 (inactive) | -1.8e-05 (inactive) | 0.0059 (inactive) | -13.2% (inactive) | -11.6% (inactive)
7 | Cc1cc(NCCCn2ccnc2)n2c(nc3ccccc32)c1C#N | 276 | -23.5% (inactive) | 17.7% (inactive) | 70.2% | 16.6% (inactive) | 80.2% | -0.501 (inactive) | 2e-06 (inactive) | 0.00606 (inactive) | -6.75% (inactive) | -0.197% (inactive)
8 | Cn1c(SCC(N)=O)nnc1C1CCN(S(=O)(=O)c2ccccc2C(F)(F)F)CC1 | 554 | -12.3% (inactive) | 4% (inactive) | 88.2% | 33.9% (inactive) | 96.6% | -0.214 (inactive) | -3.4e-05 (inactive) | 0.00588 (inactive) | 10.8% (inactive) | 19.2% (inactive)
9 | O=c1c(-c2ccc(F)cc2)coc2c3c(ccc12)OCCO3 | 337 | 0.7% (inactive) | 14.4% (inactive) | 131% | -65.5% (inactive) | 124% | -0.501 (inactive) | -0.000205 (inactive) | 0.00582 (inactive) | -29.6% (inactive) | -86.4% (inactive)
10 | COc1ccc(C(=O)Nn2c(SCC(=O)NCC3CCCO3)nc3ccccc3c2=O)cc1 (stereo not drawn) | 512 | -3.6% (inactive) | 13.2% (inactive) | 103% | -60.6% (inactive) | 106% | -0.511 (inactive) | -6.1e-05 (inactive) | 0.00522 (inactive) | 15.1% (inactive) | 49.1% (inactive)
11 | CS(=O)(=O)N(CC(=O)N1CCCCCC1)c1ccccc1 | 324 | -0.2% (inactive) | 1.9% (inactive) | 82.8% | -11.6% (inactive) | 106% | -0.452 (inactive) | -3.4e-05 (inactive) | 0.00505 (inactive) | 11.4% (inactive) | 8.59% (inactive)
12 | COCCNC(=O)Cn1nc(C(F)(F)F)c(Br)c1C | 376 | 1.1% (inactive) | 19.5% (inactive) | 65.4% | 0.5% (inactive) | 92% | -0.548 (inactive) | -4.9e-05 (inactive) | 0.00551 (inactive) | 3.89% (inactive) | 20.6% (inactive)
13 | COc1ccccc1C(=O)N1CCCC(c2nc(-c3cc(OC)c(OC)c(OC)c3)no2)C1 (stereo not drawn) | 307 | 0.5% (inactive) | -0.4% (inactive) | 120% | 19.1% (inactive) | 100% | -0.474 (inactive) | -3.6e-05 (inactive) | 0.0058 (inactive) | 12.4% (inactive) | 16.1% (inactive)
14 | Clc1ccc(SCCn2ccnc2)cc1 | 481 | 10.1% (inactive) | -7.9% (inactive) | 104% | -245% (inactive) | 137% | -0.325 (inactive) | -2.6e-05 (inactive) | 0.00636 (inactive) | 2.29% (inactive) | 5.02% (inactive)
15 | CC(C)OC(=O)CSc1nnnn1-c1ccc2c(c1)OCCO2 | 294 | -9.9% (inactive) | -2.7% (inactive) | 111% | -0.1% (inactive) | 118% | -0.228 (inactive) | -3.6e-05 (inactive) | 0.00598 (inactive) | -0.252% (inactive) | -97.9% (inactive)
16 | CCC1(CC)C(=O)C(C)(C)C(=O)OC1c1cccs1 (stereo not drawn) | 750 | -8.8% (inactive) | 10.4% (inactive) | 91.1% | -18.3% (inactive) | 110% | -0.454 (inactive) | -4.2e-05 (inactive) | 0.00495 (inactive) | 21.5% (inactive) | 19.6% (inactive)
17 | Nn1c(CSc2nc3ccccc3o2)nnc1CSc1nc2ccccc2o1 | 449 | -13.4% (inactive) | 24.5% (inactive) | 85.3% | 29.7% (inactive) | 86% | -0.408 (inactive) | 5.7e-05 (inactive) | 0.00537 (inactive) | 9.57% (inactive) | 17% (inactive)
18 | Cn1cnnc1SCC(=O)Nc1ccccc1Sc1ccccc1 | 740 | 4% (inactive) | -6.3% (inactive) | 93.3% | -36.2% (inactive) | 127% | -0.215 (inactive) | -2.9e-05 (inactive) | 0.00628 (inactive) | 13.5% (inactive) | 8.17% (inactive)
19 | Cc1cc(O)c(C2(C(F)(F)F)NCCNC2=O)cc1C (stereo not drawn) | 560 | 4.7% (inactive) | 24.3% (inactive) | 84.5% | 63.7% (inactive) | 63.2% | -0.576 (inactive) | 1e-05 (inactive) | 0.00721 (inactive) | 17.6% (inactive) | 29.3% (inactive)
20 | COC(=O)CCCCCNc1ccc(C(=O)OC)cc1N | 292 | 7.7% (inactive) | 12.1% (inactive) | 92.9% | -71.5% (inactive) | 122% | -0.341 (inactive) | -6.2e-05 (inactive) | 0.00505 (inactive) | 6.15% (inactive) | 18.3% (inactive)
21 | COc1ccc(C2NC(c3ccc(OC)c(OC)c3OC)C(C)C(=O)C2C)c(OC)c1OC (stereo not drawn) | 663 | -16.3% (inactive) | 2.6% (inactive) | 141% | -142% (inactive) | 104% | -0.474 (inactive) | -2.1e-05 (inactive) | 0.00551 (inactive) | 14.8% (inactive) | 25.4% (inactive)
22 | COCCN(CC(=O)NC1CCCCC1)C(=O)CSc1nc2ccccc2o1 | 666 | 12.1% (inactive) | 3.4% (inactive) | 105% | -28.2% (inactive) | 120% | -0.469 (inactive) | 2.1e-05 (inactive) | 0.00558 (inactive) | 2.87% (inactive) | 18.7% (inactive)
23 | O=c1c2ccccc2nc(-c2cccc(Cl)c2)n1O | 333 | 11.6% (inactive) | 0.5% (inactive) | 102% | -4.3% (inactive) | 112% | -0.453 (inactive) | -3.1e-05 (inactive) | 0.0197 (active) | 17.4% (inactive) | 6.85% (inactive)
24 | Clc1ccc(SCCCCn2ccnc2)cc1 | 289 | -10.4% (inactive) | 0.8% (inactive) | 101% | -114% (inactive) | 115% | -0.306 (inactive) | -1.2e-05 (inactive) | 0.00775 (inactive) | -17.8% (inactive) | -10.6% (inactive)
25 | CCn1c(NCc2ccc(N(C)C)cc2)nc2ccccc21 | 627 | 12.5% (inactive) | -2.9% (inactive) | 96.5% | -34.6% (inactive) | 116% | -0.31 (inactive) | -2.4e-05 (inactive) | 0.00632 (inactive) | -9.27% (inactive) | -36.5% (inactive)
26 | COc1ccc(CC(NC(C)=O)C(=O)NC2CCN(C(=O)Nc3ccc(C#N)cc3)CC2)cc1OC (stereo not drawn) | 312 | -1.9% (inactive) | -14.4% (inactive) | 102% | -29.9% (inactive) | 112% | -0.415 (inactive) | 8.5e-05 (inactive) | 0.00714 (inactive) | 14.2% (inactive) | 14.3% (inactive)
27 | Cn1ccnc1C(O)c1ccco1 (stereo not drawn) | 722 | 3.3% (inactive) | -15.7% (inactive) | 97.2% | -146% (inactive) | 129% | -0.422 (inactive) | 2.5e-05 (inactive) | 0.00477 (inactive) | 15.2% (inactive) | 13.2% (inactive)
28 | O=C(O)CCc1ccc(-c2cccs2)n1NC(=O)c1ccco1 | 719 | 3.6% (inactive) | -10.1% (inactive) | 107% | -93.6% (inactive) | 132% | -0.463 (inactive) | 1.5e-05 (inactive) | 0.00473 (inactive) | 20.8% (inactive) | 17.9% (inactive)
